Each block holds one molecule with its values, some of them ahead of it.
What was measured:
[1] = target: DNA topoisomerase II (Homo sapiens, UniProt P11388+Q02880); experiment: Tested for inhibition of topoisomerase II isolated from HeLa cells by DNA-cleavage assay
Summary of the method: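 HeLa topo II purified from late-log suspension cultures. Reactions were assembled at 4 °C in 50 mM Tris-Cl pH 7.9, 44 mM NaCl, 10 mM MgCl2, 0.5 mM ATP, 3'-32P-end-labeled pBR322 and 10 units enzyme, then run 20 min at 37 °C. SDS/KCl precipitation captured covalent complex, counted by scintillation.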

[2] = system: P388; experiment: In vitro cytotoxicity against P388 murine leukemia cells in culture in a clonogenic assay after 1 hour exposure to drug; format: functional, cell-based; conditions: Mus musculus, P388, 1 h

EC50 [1]: 16 µM
Structure (SMILES): Cc1cc(-c2c(F)cc3c(=O)cc(C)n(C4CC4)c3c2F)cc(C)n1

EC50 [1]: 74 µM
Structure (SMILES): Cc1cc(-c2c(F)cc3c(=O)c(C(=O)[O-])cn(C(C)(C)C)c3c2F)cc(C)n1.[Na+]

EC50 [1]: > 430 µM
Structure (SMILES): Cc1cc(-c2c(F)cc3c(=O)c(C(=O)O)cn(-c4ccc(F)cc4)c3c2F)cc(C)n1

EC50 [1]: 53 µM
Structure (SMILES): Cc1ccc(-c2c(F)cc3c(=O)c(C(=O)O)cn(C4CC4)c3c2F)c(C)n1

EC50 [1]: > 140 µM
Structure (SMILES): Cc1cc(-c2c(F)cc3c(=O)c(C(=O)O)csc3c2F)cc(C)n1.Cl

EC50 [1]: 17 µM
Structure (SMILES): Cc1cc(-c2c(F)cc3c(=O)ccn(C4CC4)c3c2F)cc(C)n1

EC50 [1]: 52 µM
Structure (SMILES): O=C(O)c1cn(C2CC2)c2c(F)c(-c3cccnc3)c(F)cc2c1=O

EC50 [1]: > 220 µM
Structure (SMILES): Cc1cc(-c2c(F)cc3c(=O)c(C(=O)O)c(-c4ccccc4)n(C4CC4)c3c2F)cc(C)n1

EC50 [1]: > 530 µM
Structure (SMILES): Cc1cc(-c2c(F)cc3c(=O)c(C(=O)O)cn(CCF)c3c2F)cc(C)n1

EC50 [1]: > 240 µM
Structure (SMILES): Cc1cc(-c2c(F)cc3c(=O)cc(-c4ccccc4)n(C4CC4)c3c2F)cc(C)n1

EC50 [1]: 13 µM
Structure (SMILES): Cc1cc(-c2c(F)c(F)c3c(=O)c(C(=O)O)cn(C4CC4)c3c2F)cc(C)n1

EC50 [1]: 7.6 µM
Structure (SMILES): Cc1cc(-c2c(F)cc3c(=O)c(C(=O)O)cn(C4CC4)c3c2F)cc(C)n1 [WIN-57294]
IC50 [2]: 29 µM

EC50 [1]: 110 µM
Structure (SMILES): CCn1cc(C(=O)O)c(=O)c2cc(F)c(-c3cc(C)nc(C)c3)c(F)c21

EC50 [1]: 340 µM
Structure (SMILES): NC1CCN(c2c(F)cc3c(=O)c(C(=O)O)cn(C4CC4)c3c2F)C1 (centres undefined)

Second part, the molecule before the results:

Structure (SMILES): Cc1cc(-c2c(F)cc3c(=O)c(C(=O)O)cn(C4CC4)c3c2F)ccn1
EC50 [1]: 16 µM

Structure (SMILES): Cc1cc(-c2c(F)c(Sc3ccccc3)c3c(=O)c(C(=O)O)cn(C4CC4)c3c2F)cc(C)n1
EC50 [1]: > 420 µM

Structure (SMILES): COc1cc([C@@H]2c3cc4c(cc3[C@@H](O[C@@H]3O[C@@H]5CO[C@@H](C)O[C@H]5[C@H](O)[C@H]3O)[C@H]3COC(=O)[C@H]23)OCO4)cc(OC)c1O [ETOPOSIDE]
IC50 [2]: 0.3 µM

Structure (SMILES): Cc1cc(-c2c(F)cc3c(=O)c(C(=O)O)c(C)n(C4CC4)c3c2F)cc(C)n1
EC50 [1]: > 260 µM

Structure (SMILES): O=C(O)c1cn(C2CC2)c2c(F)c(-c3ccc(O)cc3)c(F)cc2c1=O
EC50 [1]: 1.2 µM

Structure (SMILES): Cc1cc(-c2c(F)cc3c(O)c(C(=O)O)cnc3c2F)cc(C)n1
EC50 [1]: > 300 µM

Structure (SMILES): CN1CCN(c2c(F)cc3c(=O)c(C(=O)O)cn(C4CC4)c3c2F)CC1
EC50 [1]: 150 µM

Structure (SMILES): O=C(O)c1cn(C2CC2)c2c(F)c(-c3ccncc3)c(F)cc2c1=O
EC50 [1]: 17 µM

Structure (SMILES): Cc1cc(-c2c(F)c(N)c3c(=O)c(C(=O)O)cn(C4CC4)c3c2F)cc(C)n1
EC50 [1]: 6.2 µM

— ChEMBL document CHEMBL1126804, “Mammalian topoisomerase II inhibitory activity of 1-cyclopropyl-6,8- difluoro-1,4-dihydro-7-(2,6-dimethyl-4-pyridinyl)-4-oxo-3-quinolinecarb oxylic acid and related derivatives” (J Med Chem, 1993)
